Read-outs that look alike come from different tables or passages of the source.
Assays:
[1] = 1 M HCl, 298 K; cited from earlier work
[2] = cited from earlier work
[3] = T1-weighted phantom images at 7 T in mouse serum and PBS; assay type: physicochemical; conditions: 25 °C, 0.3 mM in mouse serum
Procedure, shortened: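 T1-weighted phantoms of Gd3+ complex in mouse blood serum were imaged at 7 T. A clinical Gd3+ agent and serum alone served as comparators. A spin echo sequence was used, TE = 10 ms, TR = 400 ms, and signal intensities were read.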

CC(O)CN1CCN(CC(=O)[O-])CCN(CC(=O)[O-])CCN(CC(=O)[O-])CC1.[Gd+3] (centres unmarked) [GdHPDO3A]
kobs dissociation rate constant [1]: 0.00026 s⁻¹ | t1/2 dissociation half-life [1]: 44 min | r1 relaxivity ([2]; 20 MHz, 25 °C): 4.6 mM⁻¹ s⁻¹ | kex^298 water exchange rate ([2]; SAP isomer): 1.56 10^6 s^−1 | ΔH≠ ([2]; SAP isomer): 12.7 kcal/mol | ΔS≠ ([2]; SAP isomer): +52 kJ mol^−1 K^−1 | kex^298 water exchange rate ([2]; TSAP isomer): 112 10^6 s^−1 | ΔH≠ ([2]; TSAP isomer): 3.59 kcal/mol | τR^298 rotational correlation time [2]: 65 ps

O=C([O-])CN1CCNCCN(CC(=O)[O-])CCN(CC(=O)[O-])CC1.[Gd+3] [GdDO3A]
kobs dissociation rate constant [1]: 0.023 s⁻¹ | t1/2 dissociation half-life [1]: 0.5 min

O=C([O-])CN1CCN(CC(=O)[O-])CCN(CC(=O)O)CCN(CC(=O)[O-])CC1.[Gd+3] [GdDOTA]
kobs dissociation rate constant [1]: 1.8e-06 s⁻¹ | t1/2 dissociation half-life [1]: 6418 min | signal intensity, T1-weighted phantom [3]: 3.97 × 10^4

— paper PMC12778361 (Chemical Science, 2025)
